The list is not random: actives were taken first. Their share in the collection is about 29%.
CYP2C19 inhib = blockers of cytochrome P450 2C19 activity – biochemical, luminescence, ADME assay, primary screen; P33261; CYP2C19 Supersomes, luciferin-H EGE luminescence, 30 min; inhibition, % at 5 µM; 21% of 96,000 active;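 active = CYP2C19 inhibition above a set limit at 5 µM in the primary screen, cut at about 50% in these data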;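 note: plate controls were negative control wells for no effect and 2.5 mM tranylcypromine positive control for full effect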
Target sequence (P33261 whole entry, looked up): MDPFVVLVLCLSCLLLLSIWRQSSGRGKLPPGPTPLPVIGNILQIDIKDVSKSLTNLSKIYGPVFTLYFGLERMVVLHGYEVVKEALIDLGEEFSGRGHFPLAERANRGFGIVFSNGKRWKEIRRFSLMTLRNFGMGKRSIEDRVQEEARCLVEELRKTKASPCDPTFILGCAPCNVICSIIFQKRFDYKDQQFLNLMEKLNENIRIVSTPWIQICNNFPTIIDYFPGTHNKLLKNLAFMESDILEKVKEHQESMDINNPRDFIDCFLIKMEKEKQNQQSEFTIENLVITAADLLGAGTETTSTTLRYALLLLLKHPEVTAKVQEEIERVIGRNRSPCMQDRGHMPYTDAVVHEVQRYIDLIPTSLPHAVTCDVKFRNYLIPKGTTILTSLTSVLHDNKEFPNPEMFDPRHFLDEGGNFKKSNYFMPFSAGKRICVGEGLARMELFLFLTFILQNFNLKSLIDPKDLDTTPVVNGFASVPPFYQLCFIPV
tolC growth inh = growth inhibitors of E. coli tolC mutant, primary screen, strain BW25113 ΔtolC::kan, 384-well. OD615. growth inhibition, % at 10 µM (by protocol). 2.2% of 65,000 active;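 active = growth inhibition at or above a cutoff equal to the mean over every tested compound plus 3 SD, cut at about 60% in these data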;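 note: growth measured after 20 h incubation at 37 °C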
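Test system: tolC-deleted E. coli BW25113 | Medium: LB with kanamycin 50 µg/mL | Compound dosing: Single concentration, 10 µM final per compound | Schedule: 37 °C, 20 h exposure | Measured by: OD at 615 nm | Evaluation: Percent growth inhibition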
CYP2C19 activ = human CYP2C19 activators, primary screen, biochemical, luminescence | 96,000 tested, under 10 active | Cytochrome P450 2C19 (Homo sapiens), P33261 | recombinant CYP2C19, luciferin-H EGE luminescence; active compounds read high; 0 = fully inhibited enzyme, 1 = untreated enzyme | activation factor at 5 µM;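 active = activation factor of at least 2 at 5 µM in the primary screen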;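 note: 0 = wells with 2.5 mM tranylcypromine and 1 = vehicle-only wells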
CYP2C9 inhib = blockers of cytochrome P450 2C9 activity – biochemical, luminescence, ADME assay, primary screen; P11712; CYP2C9 Supersomes, luciferin-H conversion; AID 777, 2007; 20% of 96,000 active; inhibition, % at 5 µM;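 active = blocking of liver enzyme CYP2C9 beyond about 50% at 5 µM, limit read from the data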
Ecoli WT expand = growth inhibitors of wild-type E. coli, primary screen, strain BW25113, expanded library, OD600; OD600 absorbance; growth inhibition, % at 100 µM; AID 710, 2007; 0.15% of 98,000 active;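 active = growth inhibition above about 50% at one test dose, limit read from the data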;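 note: growth measured after 20 h incubation at 37 °C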
CYP2C9 act = human CYP2C9 activators, primary screen, biochemical, luminescence; Cytochrome P450 2C9 (Homo sapiens), P11712; recombinant CYP2C9, luciferin-H conversion; active compounds read high; factor 1 = untreated enzyme, 0 = blocked; activation factor at 5 µM; 1.4% of 96,000 active; AID 1024, 2008;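 active = activation factor of 2 or more for CYP2C9 at a 5 µM dose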;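 note: 0 = sulfaphenazole-blocked wells and 1 = vehicle-only wells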
The depositor's hits bear a star; · = no result given.

SMILES | CYP2C19 inhib | tolC growth inh | CYP2C19 activ | CYP2C9 inhib | Ecoli WT expand | CYP2C9 act
COC(=O)Cn1c(C)c(C(C)=O)c(C(C)=O)c1C | -11 | -9 | 1.1 | -15 | -3 | 1.2
COCCNC(=O)Cc1ccc(Br)cc1 | 56* | -6 | 0.4 | -7 | -1 | 1.1
CNC(=O)c1cc(Nc2nnc(C)c3ccccc23)ccc1OC | -24 | · | 1.2 | 1 | -3 | 1
O=C(CSc1nc2ccccc2n1CC(=O)N1CCCC1)Nc1nccs1 | 28 | -13 | 0.7 | 36 | -9 | 0.6
Clc1ccccc1CSc1nnc(-c2ccccn2)n1Cc1ccco1 | 0 | 91* | 1 | 7 | -6 | 0.9
O=C(Cc1cccc2ccccc12)Nc1ccccc1C(=O)O | -10 | · | 1.1 | 87* | -4 | 0.1
C=CCN1CN(S(=O)(=O)c2cccs2)c2nc3ccccc3nc21 | 63* | 3 | 0.4 | 17 | 1 | 0.8
O=C(N1CCOCC1)N1CCC(n2nnc3cc(F)ccc32)CC1 | 4 | -13 | 1 | 36 | -1 | 0.6
Cc1nc(-c2cccc(S(=O)(=O)N3CC(C)OC(C)C3)c2)cs1 (stereo not drawn) | 77* | 4 | 0.2 | 20 | -13 | 0.8
CCC(C)NCCOCCSc1ccc(Cl)cc1 (stereo not drawn) | 33 | · | 0.7 | 18 | 19 | 0.8
COc1ccc(C2=NCC(CSc3nnnn3C)S2)cc1 (stereo not drawn) | 15 | -4 | 0.9 | 5 | 3 | 0.9
Cc1ccc(-n2nnc3c(SCC(=O)N4CCN(c5ccccc5)CC4)ncnc32)cc1 | · | -2 | · | · | · | ·
O=C(CCCc1nc(-c2ccccc2Cl)no1)NC1CCCCC1 | 10 | 14 | 0.9 | 6 | -16 | 0.9
CC(C)(C)OC(=O)NCCc1nnc(S(=O)(=O)Cc2ccc(Cl)cc2Cl)o1 | 77* | -2 | 0.2 | 80* | -9 | 0.2
N#Cc1c(SCc2cccc(Cl)c2)sc(C(=O)c2ccccc2)c1N | 81* | · | 0.2 | 89* | -24 | 0.1
O=C(C[n+]1ccc(C(=O)N/N=C/c2ccc(O)cc2)cc1)c1ccccc1 | 10 | · | 0.9 | 25 | -4 | 0.8
COCCNC(=O)NC(=O)COC(=O)c1cc([N+](=O)[O-])ccc1Sc1nc(C)cs1 | 4 | · | 1 | 21 | -6 | 0.8
COc1cccc(-c2nn(C)c3sc(C(=O)N4CCOCC4)cc23)c1 | 32 | 6 | 0.7 | 60* | -4 | 0.4
COC(=O)c1cccc(COC(=O)c2ccc(CS(=O)(=O)c3ccc(C)cc3)cc2)c1 | 9 | · | 0.9 | 77* | -7 | 0.2
C=CCN1C(=O)C(CC(=O)Nc2ccccc2)SC1=Nc1c(C)n(C)n(-c2ccccc2)c1=O (stereo not drawn) | 26 | · | 0.7 | 41 | 1 | 0.6
O=C(NC(=S)NC1CC1)c1cccnc1 | 10 | · | 0.9 | 1 | 2 | 1
COc1cccc(C2=NOC(C(=O)NCCN3CCOCC3)C2)c1 (stereo not drawn) | -6 | -19 | 1.1 | 3 | -1 | 1
COc1ccc(Nc2nc(N3CCCC3)c3ccccc3n2)cc1 | 13 | 76* | 0.9 | -2 | 20 | 1
CCn1cc(C(=O)N2CCOCC2)c(=O)c2cc(S(=O)(=O)N(C)C3CCCCC3)ccc21 | -23 | -1 | 1.2 | -7 | 5 | 1.1
COc1ccc(OC)c(N2C(=O)CC(Cc3ccc(C)cc3)C2=O)c1 (stereo not drawn) | · | 0 | · | · | · | ·
SMILES | CYP2C19 inhib | tolC growth inh | CYP2C19 activ | CYP2C9 inhib | Ecoli WT expand | CYP2C9 act
Cn1nc(C(F)(F)F)c(C(=O)Nc2ccc(F)cc2F)c1Sc1ccc(Cl)cc1 | 61* | · | 0.4 | 24 | -4 | 0.8
COc1ccc(/C=C\C(=O)c2c(O)ccc3c(C)cc(=O)oc23)cc1OC | 68* | · | 0.3 | -20 | 2 | 1.2
O=S(=O)(CCc1ccccc1)/N=C/c1cccs1 | -9 | -20 | 1.1 | -21 | · | 1.2
Cc1ccc(S(=O)(=O)N(CC(=O)N/N=C/c2cccc(C)c2)c2cccc3cccnc23)cc1 | -11 | · | 1.1 | 11 | -5 | 0.9
COc1ccc(COn2c(=O)c(C)[n+]([O-])c3ccccc32)cc1OC | 52* | -12 | 0.5 | 74* | 7 | 0.3
COc1ccc(C2C3=C(CC(C)(C)CC3=O)Nc3cc4c(cc32)OCO4)cc1 (stereo not drawn) | 32 | · | 0.7 | 70* | 4 | 0.3
O=C(Cn1nc(C(=O)O)c2ccccc2c1=O)NCCC1=CCCCC1 | 58* | -8 | 0.4 | 23 | 0 | 0.8
C=CCOc1cccc(C2/C(=C(/O)c3ccccc3)C(=O)C(=O)N2CCCN2CCOCC2)c1 (stereo not drawn) | · | -15 | · | · | · | ·
CC1(C)C2([N+](=O)[O-])CN3CC1([N+](=O)[O-])CN(C2)C3c1ccccc1 (stereo not drawn) | 34 | · | 0.7 | -2 | -7 | 1
Cc1ccc(N(C(=O)c2sc(C)nc2C)C(C(=O)NCc2ccco2)c2ccccc2)cc1 (stereo not drawn) | 16 | · | 0.8 | 10 | -8 | 0.9
O=C(Cc1cccc2ccccc12)NNC(=O)Nc1cccc(Cl)c1 | 56* | · | 0.4 | -116 | -1 | 2.2*
COc1ccc2[nH]c(=O)c(CN(C(=O)C3CCCO3)c3cccc(C)c3)cc2c1 (stereo not drawn) | 10 | -8 | 0.9 | 9 | · | 0.9
O=S(=O)(c1cccs1)N1CN(Cc2ccc(F)cc2)c2nc3ccccc3nc21 | 22 | · | 0.8 | 70* | -10 | 0.3
Cc1ccc(S(=O)(=O)N2CCN(S(=O)(=O)N3CCCCC3)CC2)c(C)c1 | 17 | 8 | 0.8 | -11 | -7 | 1.1
COC(=O)Cn1cnc2c(C#N)c3n(c2c1=O)CCCCC3 | 14 | -16 | 0.9 | 12 | -5 | 0.9
CSc1ccccc1NC(=O)c1c(C)noc1C | 10 | -18 | 0.9 | -4 | 10 | 1
N#Cc1c(N2CCCCC2)nc(N2CCCCC2)c2c1CCN(Cc1ccccc1)C2 | 68* | 14 | 0.3 | 96* | -14 | 0
O=C(CSc1nnc(CN2CCOCC2)n1-c1ccccc1)Nc1ccc(Cl)cc1 | · | 3 | · | · | -2 | ·
O=C(CN(C(=O)CSc1nnc(COc2ccccc2)o1)c1ccc(F)cc1)NC1CCCCC1 | 10 | -1 | 0.9 | 30 | -6 | 0.7
O=C(/C=C/c1ccc(Cl)cc1)NCCN1CCOCC1 | 6 | · | 0.9 | 11 | 1 | 0.9
O=C(CSc1ncn(-c2ccccc2)n1)Nc1ccc(Br)cn1 | 75* | 53 | 0.2 | 58* | 18 | 0.4
COC(=O)c1ccc(C2/C(=C(\O)c3ccc(OC)c(C)c3)C(=O)C(=O)N2c2cc(C)on2)cc1 (stereo not drawn) | 5 | -4 | 1 | 20 | -2 | 0.8
CCC(NC(=O)Nn1cnnc1)(C(F)(F)F)C(F)(F)F | · | 12 | · | · | 1 | ·
NC(=O)CCn1c(=O)oc2ccccc21 | -15 | -8 | 1.2 | -13 | 9 | 1.1

Bioassay records from PubChem BioAssay.
